Assay results: ChEMBL document CHEMBL2177030
The source made the active and inactive calls. No cut-off for these calls is given here.

Columns and labels:
[1] = target: T1, Cutinase 1 (Fusarium vanettenii) (UniProt P00590); assay: Inhibition of Fusarium solani pisi cutinase assessed as half inactivation time pre-incubated with enzyme before substrate addition by pH-stat technique
T1 sequence (whole entry): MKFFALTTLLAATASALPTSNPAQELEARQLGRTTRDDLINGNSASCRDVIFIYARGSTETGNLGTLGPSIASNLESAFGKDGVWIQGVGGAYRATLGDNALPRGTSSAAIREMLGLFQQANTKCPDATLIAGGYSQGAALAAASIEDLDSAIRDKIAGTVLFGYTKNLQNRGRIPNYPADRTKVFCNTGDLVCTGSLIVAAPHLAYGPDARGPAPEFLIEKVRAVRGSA
In short: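 Cutinase was preincubated at 25 °C with inhibitor at xI 4 in 2 mM NaTDC for 1 h. Residual activity was sampled at intervals by pH-stat at 37 °C on TC4 emulsion in 2.5 mM Tris-HCl pH 8.0, 150 mM NaCl, 0.25 mM NaTDC. t1/2 was taken from the time course. Runs were done at least in duplicate.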

[2] = target: T1, Cutinase 1 (Fusarium vanettenii); assay: Inhibition of Fusarium solani pisi cutinase pre-incubated for 30 mins with enzyme before substrate addition by pH-stat technique
In short: (§1)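 Cutinase was preincubated for 30 min at 25 °C in 2 mM NaTDC, substrate absent, at inhibitor molar excess xI 2, 4, 20, 40 or 100. Residual activity was measured by pH-stat at 37 °C on TC4 emulsion at pH 8.0 with 0.25 mM NaTDC. xI50 is the molar excess giving 50% activity. Isopropanol controls were run. At least duplicate.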

[3] = target: T1, Cutinase 1 (Fusarium vanettenii); assay: Inhibition of Fusarium solani pisi cutinase assessed as residual enzyme activity pre-incubated for 30 mins with enzyme before substrate addition by pH-stat technique; in short: as §1
[4] = target: T2, Pancreatic triacylglycerol lipase (Homo sapiens) (UniProt P16233); assay: Inhibition of human recombinant pancreatic lipase expressed in Pichia pastoris at 200 molar excess compound concentration pre-incubated for 2 hrs with enzyme before substrate addition by pH-stat technique
T2 sequence (whole entry): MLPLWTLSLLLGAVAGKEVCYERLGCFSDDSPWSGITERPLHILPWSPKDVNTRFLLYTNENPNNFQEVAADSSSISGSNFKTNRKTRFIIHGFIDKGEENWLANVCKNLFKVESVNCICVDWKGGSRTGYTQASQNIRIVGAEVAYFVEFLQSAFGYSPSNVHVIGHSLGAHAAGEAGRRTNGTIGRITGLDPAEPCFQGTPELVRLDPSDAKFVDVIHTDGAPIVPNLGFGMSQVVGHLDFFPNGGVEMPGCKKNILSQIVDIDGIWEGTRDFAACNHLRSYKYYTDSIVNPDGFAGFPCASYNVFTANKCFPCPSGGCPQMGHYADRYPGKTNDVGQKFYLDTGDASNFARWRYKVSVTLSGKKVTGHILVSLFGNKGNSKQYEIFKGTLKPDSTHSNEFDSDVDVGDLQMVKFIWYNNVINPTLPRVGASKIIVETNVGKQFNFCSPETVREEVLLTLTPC

[5] = system: Mycobacterium tuberculosis; assay: Inhibition of Mycobacterium tuberculosis LipY at 40 molar excess compound concentration pre-incubated for 30 mins with enzyme before substrate addition by pH-stat technique
[6] = target: T3, Gastric triacylglycerol lipase (Canis lupus familiaris) (UniProt P80035); assay: Inhibition of dog recombinant gastric lipase expressed in transgenic maize at 200 molar excess compound concentration pre-incubated for 2 hrs with enzyme before substrate addition by pH-stat technique; format: single protein; settings: Stomach
T3 sequence (whole entry): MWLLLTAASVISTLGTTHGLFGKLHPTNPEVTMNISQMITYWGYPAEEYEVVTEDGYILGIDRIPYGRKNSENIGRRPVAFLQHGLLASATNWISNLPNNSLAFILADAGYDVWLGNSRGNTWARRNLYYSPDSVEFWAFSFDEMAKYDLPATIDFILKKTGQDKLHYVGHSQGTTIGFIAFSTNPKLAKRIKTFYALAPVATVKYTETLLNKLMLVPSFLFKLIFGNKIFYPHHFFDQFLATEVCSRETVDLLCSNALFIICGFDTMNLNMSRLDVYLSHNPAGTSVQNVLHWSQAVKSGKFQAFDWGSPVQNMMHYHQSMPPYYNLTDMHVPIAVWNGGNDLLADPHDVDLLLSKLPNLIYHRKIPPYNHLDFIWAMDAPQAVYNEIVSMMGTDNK

[7] = target: T4, Pancreatic lipase-related protein 2 (Cavia porcellus) (UniProt P81139); assay: Inhibition of guinea pig recombinant PLRP2 expressed in Aspergillus oryzae at 200 molar excess compound concentration pre-incubated for 2 hrs with enzyme before substrate addition by pH-stat technique
T4 sequence (whole entry): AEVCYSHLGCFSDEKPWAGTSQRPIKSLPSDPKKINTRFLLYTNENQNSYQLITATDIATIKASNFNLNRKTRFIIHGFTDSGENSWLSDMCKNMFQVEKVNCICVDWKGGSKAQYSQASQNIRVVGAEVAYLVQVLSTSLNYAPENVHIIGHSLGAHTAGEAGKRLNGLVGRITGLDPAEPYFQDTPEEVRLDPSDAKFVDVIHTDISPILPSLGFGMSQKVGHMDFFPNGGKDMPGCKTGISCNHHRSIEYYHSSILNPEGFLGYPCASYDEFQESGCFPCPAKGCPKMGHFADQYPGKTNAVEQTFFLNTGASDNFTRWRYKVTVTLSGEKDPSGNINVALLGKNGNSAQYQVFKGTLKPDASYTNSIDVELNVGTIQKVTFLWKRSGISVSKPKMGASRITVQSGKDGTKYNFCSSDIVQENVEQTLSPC

[8] = target: Monoacylglycerol lipase (Mycobacterium tuberculosis H37Rv) (UniProt O07427); assay: Inhibition of Mycobacterium tuberculosis Rv0183 pre-incubated for 30 mins with enzyme before substrate addition by pH-stat technique
In short: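 Rv0183 was preincubated 30 min at 25 °C without NaTDC at inhibitor molar excess 2, 4, 20, 40 or 100. Residual monoglyceride lipase activity was measured by pH-stat at 37 °C with MC18 emulsion, pH 8.0, 3 mM NaTDC. xI50 was read from the residual-activity curve. Solvent controls were run. At least duplicate.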

Monoacylglycerol lipase (Mycobacterium tuberculosis H37Rv), sequence (O07427 whole entry): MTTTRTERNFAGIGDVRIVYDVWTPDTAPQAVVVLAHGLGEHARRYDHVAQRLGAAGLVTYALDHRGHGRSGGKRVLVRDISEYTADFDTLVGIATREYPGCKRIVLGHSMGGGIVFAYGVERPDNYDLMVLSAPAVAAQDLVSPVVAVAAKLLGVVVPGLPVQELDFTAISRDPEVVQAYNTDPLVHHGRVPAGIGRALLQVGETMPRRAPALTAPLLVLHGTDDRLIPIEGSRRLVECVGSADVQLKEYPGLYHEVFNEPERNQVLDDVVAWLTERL

CO[P@]1(=O)OC[C@H]2COC(=O)C2=C(C)O1 (racemic)
T1/2 [1]: 10.8 s | XI50 [2]: 0.96 molar excess | Activity [3]: 6% | inhibition [4]: inactive | inhibition [5]: 14% | inhibition [6]: inactive | inhibition [7]: inactive | XI50 [8]: 5.22 molar excess
